From publication PMC3752840 (Journal of the American Chemical Society, 2013)
Several values for one entry are separate records, joined by “and”; a condition that tells them apart may be missing. Equal entries are not always repeated. Square brackets hold non-standard residues; d marks the D form. Peptide text beside a SMILES is read from it. * marks the point of attachment. Heptanoyl = CCCCCCC(=O)*; Octanoyl = CCCCCCCC(=O)*

Legend:
[1] = system: U-937 histiocytic lymphoma cell line; type: cell-based, human; conditions: 72 h
[2] = target: human 20S proteasome, caspase-like activity (Homo sapiens, UniProt P28072); assay: Proteasome inhibition assay, caspase-like activity; type: biochemical
Procedure, shortened: (§1)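 Human 20S proteasome (1 nM) in 10 mM Tris-HCl, 0.035% SDS, pH 7.4, preincubated with test compound for 15 min at RT. Fluorogenic substrate then added at 5 µM: Suc-LLVY-AMC for chymotrypsin-like activity, Z-LLE-AMC for caspase-like activity. Fluorescence read at 380/460 nm; IC50 calculated from initial rates.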

[3] = target: human 20S proteasome, chymotrypsin-like activity (Homo sapiens, UniProt P28074); assay: Proteasome inhibition assay, chymotrypsin-like activity; type: biochemical
Procedure, shortened: as §1

papain = target: T1, papain (Carica papaya, UniProt P00784); assay: biochemical
T1 sequence (P00784 134-345): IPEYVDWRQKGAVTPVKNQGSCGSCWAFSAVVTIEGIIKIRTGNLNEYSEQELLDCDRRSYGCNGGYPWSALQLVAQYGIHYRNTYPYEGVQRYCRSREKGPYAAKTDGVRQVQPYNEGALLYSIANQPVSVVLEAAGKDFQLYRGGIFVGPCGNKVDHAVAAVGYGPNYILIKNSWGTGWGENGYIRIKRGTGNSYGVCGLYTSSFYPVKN

human calpain-I = target: T2, human calpain-I (Homo sapiens, UniProt P07384); assay: Calpain IC50, Suc-LLVY-AMC fluorescence assay; type: biochemical
T2 sequence (P07384 1-714): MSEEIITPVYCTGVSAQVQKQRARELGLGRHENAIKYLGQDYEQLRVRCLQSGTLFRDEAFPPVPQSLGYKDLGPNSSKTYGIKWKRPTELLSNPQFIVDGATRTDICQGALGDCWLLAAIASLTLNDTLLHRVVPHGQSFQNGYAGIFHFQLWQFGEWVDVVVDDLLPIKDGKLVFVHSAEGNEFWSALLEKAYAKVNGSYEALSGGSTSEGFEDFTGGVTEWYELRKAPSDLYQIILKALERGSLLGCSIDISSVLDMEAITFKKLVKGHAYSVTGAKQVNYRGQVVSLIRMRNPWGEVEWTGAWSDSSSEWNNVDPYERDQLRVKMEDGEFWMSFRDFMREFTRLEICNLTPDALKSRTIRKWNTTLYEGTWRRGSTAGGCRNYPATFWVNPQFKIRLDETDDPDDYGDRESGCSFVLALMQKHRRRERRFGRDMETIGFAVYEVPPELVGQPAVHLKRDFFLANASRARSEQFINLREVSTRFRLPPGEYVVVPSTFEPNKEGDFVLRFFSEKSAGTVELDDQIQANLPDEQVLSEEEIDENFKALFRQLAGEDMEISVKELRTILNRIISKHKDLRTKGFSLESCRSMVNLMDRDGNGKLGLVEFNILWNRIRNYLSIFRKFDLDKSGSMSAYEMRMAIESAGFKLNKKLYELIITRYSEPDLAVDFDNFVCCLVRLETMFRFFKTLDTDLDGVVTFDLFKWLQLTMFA
T2 sequence (P04632 1-268 partner): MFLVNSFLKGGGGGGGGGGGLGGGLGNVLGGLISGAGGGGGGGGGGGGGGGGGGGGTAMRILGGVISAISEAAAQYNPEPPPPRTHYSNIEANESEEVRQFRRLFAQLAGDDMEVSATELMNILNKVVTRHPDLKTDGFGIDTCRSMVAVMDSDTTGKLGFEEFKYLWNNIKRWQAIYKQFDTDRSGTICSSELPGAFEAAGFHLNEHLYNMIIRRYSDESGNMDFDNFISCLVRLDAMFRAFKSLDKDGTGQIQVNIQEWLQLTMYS

[4] = system: MM.M1S multiple myeloma cell line; type: cell-based, human; conditions: 72 h, CellTiter-Glo; compound 3 no inhibition up to 80 µM
[5] = system: FR4 multiple myeloma cell line; type: cell-based, human; conditions: 72 h
human 20S proteasome = human 20S proteasome (Homo sapiens, UniProt P28072+P28074); assay: Proteasome inhibition assay; type: biochemical; conditions: two proteasome activities, which is which not stated
[6] = CellTiter-Glo, compound 3 no inhibition up to 80 µM

SMILES | IC50 [1] [nM] | IC50 [2] [nM] | IC50 [3] [nM] | IC50 (papain) [nM] | IC50 (human calpain-I) [nM] | IC50 cell line U-937 [1, 6] | IC50 cell line MM.M1S [4] | IC50 cell line FR4 [5, 6] | fold higher potency against the proteasome than 1 and 2 (human 20S proteasome) | IC50 [5] [nM]
CCCCCCCC(=O)N[C@H](C(=O)N[C@@H](CCC(N)=O)C(=O)N[C@H](C(=O)N[C@H](CCC(N)=O)C(=O)N[C@H](C(=O)N[C@H](C=O)Cc1ccccc1)C(C)C)[C@@H](C)CC)[C@@H](C)CC [Compound 1] (Octanoyl-IQI[dQ]VF-aldehyde; N-terminus assumed) | 13000 ± 1000 | 2300 ± 200 | 4900 ± 300 | 160 ± 40 | 2900 ± 300 | – | – | – | – | –
CC[C@H](C)[C@H](N)C(=O)N[C@@H](CCC(N)=O)C(=O)N[C@H](C(=O)N[C@H](CCC(N)=O)C(=O)N[C@H](C(=O)N[C@H](C=O)Cc1ccccc1)C(C)C)[C@@H](C)CC [Compound 3] (H-IQI[dQ]VF-aldehyde) | – | 330 ± 70 | 430 ± 80 | 70 ± 10 | 1800 ± 300 | No inhibition | No inhibition | No inhibition | 6 fold and 10 fold | –
CCCCCCC(=O)N[C@H](C(=O)N[C@@H](CCC(N)=O)C(=O)N[C@H](C(=O)N[C@H](CCC(N)=O)C(=O)N[C@H](C(=O)N[C@H](C=O)Cc1ccccc1)[C@@H](C)CC)[C@@H](C)CC)[C@@H](C)CC [Compound 2] (Heptanoyl-IQI[dQ]IF-aldehyde; N-terminus assumed) | – | 2300 ± 700 | 3300 ± 300 | 350 ± 30 | 2700 ± 400 | – | – | – | – | 30000 ± 10000
